Test results from ChEMBL document CHEMBL3593156, “Bioactive Sesquiterpenes and Lignans from the Fruits of Xanthium sibiricum” (J Nat Prod, 2015).

How the values were obtained:
[1] = Antiinflammatory activity in C57BL6/J mouse BV2 cells assessed as inhibition of LPS-induced nitric oxide production after 24 hrs by Griess assay; assay type: functional, cell-based; settings: BV-2, 24 h
Outline: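 Mouse (C57BL6/J) macrophages grown 24 h at 37 °C in RPMI1640, then given 1 μg/mL LPS plus test compounds for a further 24 h at 37 °C. Blank, LPS-only and dexamethasone (10−6 M) wells served as controls. Nitrite in supernatant was read with Griess reagent at 570 nm against a sodium nitrite standard.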

[2] = system: Mus musculus; assay: Antiinflammatory activity in ICR mouse assessed as inhibition of croton oil-induced ear edema at 50 mg/ml administered 1 hr prior to croton oil challenge measured after 4 hrs relative to control; assay type: functional
Outline: (§1)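 Male ICR mice (18−20 g, n = 10 per group) received 0.4 mg croton oil in […] acetone on the left ear. Treatment was applied 1 h before the croton oil, and the animals were killed 4 h after it. Edema was taken as the weight difference between 8 mm punches of the treated and untreated ears, expressed as % reduction versus control mice.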

[3] = system: Coxsackievirus B3; assay: Antiviral activity against Coxsackievirus B3 infected in African green monkey Vero cells assessed as inhibition of virus-induced cytopathic effect; assay type: functional, organism-based; settings: Enterovirus B
Outline: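 Vero cells (2.5 × 10^4/well) were plated for 24 h, infected 2 h with 100 TCID50 Coxsackievirus B3 (Nancy), then given compounds at various concentrations until control CPE reached 4+. Run in triplicate, at least three times. IC50 is the concentration inhibiting 50% of CPE (Reed and Muench). SI = TC50/IC50.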

[4] = Cytotoxicity against African green monkey Vero cells assessed as growth inhibition by CPE assay; assay type: cell-based; settings: chlorocebus sabaeus, read-out: TC50 (the source's name)
Outline: (§2)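 Vero or MDCK cells (2.5 × 10^4/well) were seeded and incubated overnight. Medium was then replaced with compounds at various concentrations in triplicate. After a 2-day incubation, cytotoxicity was scored by CPE. TC50 is the concentration inhibiting 50% of cell growth versus controls (Reed and Muench). Values are means of three independent determinations.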

[5] = Selectivity index, ratio of TC50 for African green monkey Vero cells to IC50 for Coxsackievirus B3-induced cytopathic effect in African green monkey Vero cells; assay type: toxicity, cell-based; settings: read-out: Selectivity Index
Outline: (§3)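 Vero cells (2.5 × 10^4 cells/well). TC50: cells incubated overnight, compounds applied in triplicate for 2 days, CPE read, 50% growth inhibition versus controls by Reed and Muench. IC50: cells infected 2 h with 100 TCID50 CVB3 (Nancy), compounds added until control CPE 4+, 50% CPE inhibition by Reed and Muench. SI = TC50/IC50.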

[6] = Cytotoxicity against MDCK cells assessed as growth inhibition by CPE assay; assay type: cell-based, Canis lupus familiaris; settings: dog, read-out: TC50 (the source's name); outline: as §2
[7] = Antiviral activity against Influenza A virus (A/FM/1/47(H1N1)) infected in MDCK cells assessed as inhibition of virus-induced cytopathic effect; assay type: functional, cell-based, Influenza A virus (A/Fort Monmouth/1/1947(H1N1))
Outline: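 MDCK cells (2.5 × 10^4 cells/well) plated 24 h, PBS-washed, infected 2 h with 100 TCID50 influenza A/FM/1/47 (H1N1); compounds at various concentrations added, incubation until control CPE reached 4+. Triplicate, at least three separate runs; IC50 = minimal concentration inhibiting 50% CPE, Reed and Muench method.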

[8] = Selectivity index, ratio of TC50 for MDCK cells to IC50 for Influenza A virus (A/FM/1/47(H1N1))-induced cytopathic effect in MDCK cells; assay type: toxicity, cell-based; settings: dog, read-out: Selectivity Index
Outline: as §3, with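 “MDCK” for “Vero”, “IC50: PBS-washed” for “IC50:”, “influenza A/FM/1/47 (H1N1),” for “CVB3 (Nancy),”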

[9] = system: Mus musculus; assay: Antiinflammatory activity in ICR mouse assessed as inhibition of croton oil-induced ear edema at 1 mg/ml administered 1 hr prior to croton oil challenge measured after 4 hrs relative to control; assay type: functional; outline: as §1

In the case of `C=C1C(=O)O[C@@H]2C=C(CCC(C)=O)[C@@H](C)CC[C@@H]12`, the IC50 [1] is reported as 8.5 µM, the “inhibition (INH)” value [2] is reported as less than 20% and the IC50 [3] is reported as 6.4 µM. The CC50 [4] was 19.2 µM, the selectivity ratio [5] was 3 and the CC50 [6] was 19.3 µM. The IC50 [7] was 8.6 µM and the selectivity ratio [8] was 2.2.
With `C=C1C(=O)O[C@H]2C[C@H](C)C(CCC(C)=O)=CC[C@H]12` the IC50 [1] was 5.6 µM, the “inhibition (INH)” value [2] was 46.9% and the IC50 [3] was greater than 35 µM. The IC50 [7] was greater than 35 µM.
Work on `C=C1[C@H]2C[C@H]2[C@]2(C)CC(=O)C3=C(C)C(=O)O[C@@H]3[C@@H]12` yielded an IC50 [1] greater than 10 µM, an IC50 [3] greater than 35 µM and an IC50 [7] greater than 35 µM.
With `C=C1[C@@H]2C[C@@H]2[C@@]2(C)C=C3OC(=O)C(C)=C3[C@@H](O)[C@H]12` the IC50 [1] was greater than 10 µM, the IC50 [3] was greater than 35 µM and the IC50 [7] was greater than 35 µM.
With `COC(=O)CC1=CC[C@H]2[C@H](C[C@@H]1C)OC(=O)[C@H]2C` the IC50 [1] was greater than 10 µM, the IC50 [3] was greater than 35 µM and the IC50 [7] was greater than 35 µM.
`C[C@H]1C[C@@H]2OC(=O)[C@H](C)[C@H]2C=CC1=O` gave an IC50 [1] greater than 10 µM, an IC50 [3] greater than 35 µM and an IC50 [7] greater than 35 µM.
Compound `C[C@@H]1C(=O)O[C@H]2C[C@H](C)C(C(=O)O)=CC[C@@H]21` has an IC50 [1] greater than 10 µM, an IC50 [3] greater than 35 µM and an IC50 [7] greater than 35 µM.
With `C[C@H]1C[C@@H]2OC(=O)[C@H](C)[C@H]2CC=C1C(=O)O` the IC50 [1] was greater than 10 µM, the IC50 [3] was greater than 35 µM and the IC50 [7] was greater than 35 µM.
In the case of `C[C@H]1C[C@@H]2OC(=O)[C@H](C)[C@H]2CC=C1C=O`, the IC50 [1] is reported as greater than 10 µM, the IC50 [3] is reported as greater than 35 µM and the IC50 [7] is reported as greater than 35 µM.
With `C=C1C(=O)O[C@H]2C[C@H](C)C(C=O)=CC[C@H]12` the IC50 [1] was 3 µM, the “inhibition (INH)” value [2] was less than 20% and the IC50 [3] was 19.2 µM. It also gave a CC50 [4] of 69.3 µM, a selectivity ratio [5] of 3.6 and a CC50 [6] of 48.1 µM. The IC50 [7] was 6.4 µM and the selectivity ratio [8] was 7.5.
Work on `COc1cc([C@H]2Oc3c(OC)cc(C(=O)[C@@H](O)CO)cc3[C@@H]2CO)ccc1O` yielded an IC50 [1] greater than 10 µM, an IC50 [3] greater than 35 µM and an IC50 [7] greater than 35 µM.
With `COc1cc([C@@H]2Oc3c(OC)cc(C(=O)[C@H](O)CO)cc3[C@H]2CO)ccc1O` the IC50 [1] was greater than 10 µM, the IC50 [3] was greater than 35 µM and the IC50 [7] was greater than 35 µM.
`CC(O)CCC1=CC[C@H]2[C@@H](C[C@@H]1C)OC(=O)[C@@H]2C` (stereo not given in full) showed an IC50 [1] of 5.7 µM, an IC50 [3] greater than 35 µM and an IC50 [7] greater than 35 µM.
For `CC(=O)/C=C/C1=CC[C@H]2[C@H](C[C@@H]1C)OC(=O)[C@@H]2C`, the IC50 [1] was 3.7 µM, the “inhibition (INH)” value [2] was less than 20% and the IC50 [3] was greater than 35 µM. For the same compound, the IC50 [7] was greater than 35 µM.
For `CC(=O)CCC1=CC[C@H]2[C@H](C[C@@H]1C)OC(=O)[C@@H]2C`, the IC50 [1] was greater than 10 µM, the “inhibition (INH)” value [2] was less than 20% and the IC50 [3] was 6.4 µM. The CC50 [4] was 77.6 µM, the selectivity ratio [5] was 12.1 and the IC50 [7] was greater than 35 µM.
With `CC(=O)/C=C/C1=CC[C@H]2[C@H](C[C@@H]1C)OC(=O)[C@H]2C` the IC50 [1] was greater than 10 µM, the IC50 [3] was greater than 35 µM and the IC50 [7] was greater than 35 µM.
In the case of `CC1=C2C[C@H]3[C@@]4(CO4)[C@H](O)C=C[C@]3(C)C[C@@H]2OC1=O`, the IC50 [1] is reported as greater than 10 µM, the IC50 [3] is reported as 19.2 µM and the CC50 [4] is reported as 69.3 µM. The selectivity ratio [5] was 3.6, the CC50 [6] was 100 µM and the IC50 [7] was 33.3 µM. The selectivity ratio [8] was 3.
`CC(=C/C(=O)O)/C=C/[C@]1(O)[C@@]2(C)CO[C@]1(C)C[C@@H](O)C2` showed an IC50 [1] greater than 10 µM, an IC50 [3] greater than 35 µM and an IC50 [7] greater than 35 µM.
For `CC(=C/C(=O)O)/C=C/[C@]1(O)[C@@]2(C)CO[C@]1(C)CC(=O)C2`, the IC50 [1] was greater than 10 µM, the IC50 [3] was greater than 35 µM and the IC50 [7] was greater than 35 µM.
With `COc1cc(C(O)C(CO)Oc2ccc(C(=O)O)cc2OC)ccc1O` (stereo not given) the IC50 [1] was greater than 10 µM, the IC50 [3] was greater than 35 µM and the CC50 [6] was 100 µM. For the same compound, the IC50 [7] was 8.4 µM and the selectivity ratio [8] was 11.9.
`CCOC(=O)c1ccc(O)c(O)c1` showed an IC50 [1] greater than 10 µM, an IC50 [3] of 11.3 µM and a CC50 [4] of 23.1 µM. The selectivity ratio [5] was 2.1 and the IC50 [7] was greater than 35 µM.
In the case of `C[C@@H]1C[C@H]2[C@@H]3CCC4=CC(=O)C=C[C@]4(C)[C@@]3(F)[C@@H](O)C[C@]2(C)[C@@]1(O)C(=O)CO` [DEXAMETHASONE], the IC50 [1] is reported as 0.025 µM and the “inhibition (INH)” value [9] is reported as 70.5%.
For `CCOC(=O)/C=C/c1ccc(O)c(O)c1` [ETHYL CAFFEATE], the IC50 [1] was 2.5 µM, the IC50 [3] was greater than 35 µM and the CC50 [6] was 19.3 µM. It also gave an IC50 [7] of 3.7 µM and a selectivity ratio [8] of 5.2.
With `C=C1CC=C[C@]2(C)C[C@]3(O)OC(=O)C(C)C3=C[C@@H]12` (stereo not given in full) [HYDROXYLINDESTENOLIDE] the IC50 [1] was 3.9 µM, the “inhibition (INH)” value [2] was 37.7% and the IC50 [3] was greater than 35 µM. For the same compound, the IC50 [7] was greater than 35 µM.
Compound `CCOC(=O)C1=C[C@@H](OC(CC)CC)[C@H](NC(C)=O)[C@@H](N)C1` [OSELTAMIVIR] has a CC50 [6] of 3120 µM, an IC50 [7] of 2.7 µM and a selectivity ratio [8] of 1140.
Compound `Cc1cc(CCCOc2c(C)cc(-c3noc(C(F)(F)F)n3)cc2C)on1` [PLECONARIL] has an IC50 [3] of 0.0025 µM, a CC50 [4] of 40.5 µM and a selectivity ratio [5] of 16200.
`NC(=O)c1ncn([C@@H]2O[C@H](CO)[C@@H](O)[C@H]2O)n1` [RIBAVIRIN] showed an IC50 [3] of 1200 µM and a selectivity ratio [5] of 6.8.
